Test results as given in publication PMC4855511 (Clinical chemistry, 2011).
Values belong to the substance of their own block, whether it stands above or below them.

Columns and labels:
[1] = in vivo, ref [27], [28]; cited from earlier work
[2] = cited from earlier work
GC-A = details: ref [15], cited from earlier work
human GC-A [3] = target: T1, human GC-A (Homo sapiens, UniProt P16066); assay: Cellular cGMP elevation in HEK293 cells stably expressing human GC-A; assay type: cell-based
T1 sequence (P16066 33-1061): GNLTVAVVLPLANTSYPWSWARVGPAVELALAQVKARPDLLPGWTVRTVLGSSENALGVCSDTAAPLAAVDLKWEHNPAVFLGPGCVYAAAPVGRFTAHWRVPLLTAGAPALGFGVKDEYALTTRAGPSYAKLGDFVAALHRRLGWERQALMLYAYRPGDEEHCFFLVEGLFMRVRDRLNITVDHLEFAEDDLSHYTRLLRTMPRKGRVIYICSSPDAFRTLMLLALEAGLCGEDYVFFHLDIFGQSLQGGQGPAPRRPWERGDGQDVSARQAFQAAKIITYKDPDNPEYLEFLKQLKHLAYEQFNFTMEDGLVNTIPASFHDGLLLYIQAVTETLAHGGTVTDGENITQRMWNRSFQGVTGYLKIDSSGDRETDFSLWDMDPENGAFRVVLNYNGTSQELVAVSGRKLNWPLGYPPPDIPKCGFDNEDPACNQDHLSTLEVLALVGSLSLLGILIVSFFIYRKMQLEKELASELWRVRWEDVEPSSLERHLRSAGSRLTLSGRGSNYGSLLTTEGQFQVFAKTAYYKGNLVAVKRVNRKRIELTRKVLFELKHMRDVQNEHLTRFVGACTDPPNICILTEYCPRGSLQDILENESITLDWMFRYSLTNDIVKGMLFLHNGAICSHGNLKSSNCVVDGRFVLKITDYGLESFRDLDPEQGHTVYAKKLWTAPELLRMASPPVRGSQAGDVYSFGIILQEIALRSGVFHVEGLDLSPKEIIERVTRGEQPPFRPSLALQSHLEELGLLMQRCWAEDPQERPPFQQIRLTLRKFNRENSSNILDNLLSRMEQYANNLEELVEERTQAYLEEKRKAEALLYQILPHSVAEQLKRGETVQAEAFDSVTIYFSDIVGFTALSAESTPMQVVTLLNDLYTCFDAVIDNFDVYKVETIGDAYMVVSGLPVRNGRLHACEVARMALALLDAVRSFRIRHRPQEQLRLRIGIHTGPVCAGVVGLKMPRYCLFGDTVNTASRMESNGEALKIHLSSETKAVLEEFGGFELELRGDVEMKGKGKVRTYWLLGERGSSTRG
Procedure, shortened: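 HEK293 cells stably expressing human GC-A, held serum-free 4–12 h to 75%–90% confluence. Preincubated 10 min at 37 °C in DMEM with 1 mmol/L IBMX and 25 mmol/L HEPES pH 7.4, then exposed 3 min to increasing peptide in the same medium. Stopped with ice-cold 80% ethanol; dried supernatant assayed for cGMP by RIA. Triplicates in 3 separate assays; EC50 with 95% CI.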

human GC-A [4] = target: T1, human GC-A; assay: Whole-cell 125I-ANP competition binding, 293-GC-A cells; details: IC50 proBNP1–108 / IC50 BNP1–32
Procedure, shortened: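 293-GC-A cells on poly-d-lysine, at 75%–90% confluence, held 1–2 h at 37 °C in DMEM with 0.2% BSA. Incubated 1 h at 4 °C with ¹²⁵I-ANP in 1% BSA binding medium, with or without increasing unlabeled peptide. Washed twice with ice-cold PBS, lysed in 1 mol/L NaOH, γ-counted. B/Bo plotted against log competitor to give IC50. Triplicates in 3 experiments.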

[5] = Proteolytic inactivation by human kidney membranes with GC-A receptor bioassay; assay type: in vitro ADME

Substance: B-type natriuretic peptide [BNP, reference compound]
Half-life in humans [1]: 20 min
Half-life in rats ([2]; rat, in vivo): 1 min

Substance: glycosylated proBNP1–108: glycosylated version of human proBNP1–108 studied in cited literature
Half-life in rats compared with nonglycosylated proBNP1–108 ([2]; result in words, ref [26]): longer half-life
Potency on activation of GC-A, glycosylated versus nonglycosylated (GC-A; result in words): no significant difference

Fold greater EC50 than BNP1–32 on GC-A (human GC-A [3]; EC50 proBNP1–108 / EC50 BNP1–32): approximately 13 fold
Maximal stimulation of GC-A (human GC-A [3]; result in words): near-maximum activities
Fold higher IC50 than BNP1–32 on GC-A (human GC-A [4]): approximately 35 fold
Substance: proBNP1–108: recombinant human 108-residue BNP prohormone with N-terminal His6-tag and rTEV site, expressed in E. coli
Fold longer half time for degradation by human kidney membranes than BNP1–32 [5]: 2.7 fold
Fold longer time for complete inactivation than BNP1–32 [5]: 6 fold
Fold reduced potency compared with BNP1–32 (GC-A; cGMP in human endothelial and vascular smooth muscle cells): 6- to 8 fold
